KCC2 mod: modulators of human KCC2 chloride dependent transport; Q9H2X9; KCC2 cells, thallium flux FluoZin-2 fluorescence; B-score of Tl+ flux slope (higher = more flux/activation; lower = inhibition) at 10 µM; hit rate 2.2% among 190,000;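 active = thallium flux slope and its plate-corrected score both differing from the plate sample mean at a set confidence after two filtering rounds, in either direction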;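 also: slope of fluorescence scaled to starting intensity during 10 to 20 s after thallium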
Target sequence (Q9H2X9 whole entry, looked up): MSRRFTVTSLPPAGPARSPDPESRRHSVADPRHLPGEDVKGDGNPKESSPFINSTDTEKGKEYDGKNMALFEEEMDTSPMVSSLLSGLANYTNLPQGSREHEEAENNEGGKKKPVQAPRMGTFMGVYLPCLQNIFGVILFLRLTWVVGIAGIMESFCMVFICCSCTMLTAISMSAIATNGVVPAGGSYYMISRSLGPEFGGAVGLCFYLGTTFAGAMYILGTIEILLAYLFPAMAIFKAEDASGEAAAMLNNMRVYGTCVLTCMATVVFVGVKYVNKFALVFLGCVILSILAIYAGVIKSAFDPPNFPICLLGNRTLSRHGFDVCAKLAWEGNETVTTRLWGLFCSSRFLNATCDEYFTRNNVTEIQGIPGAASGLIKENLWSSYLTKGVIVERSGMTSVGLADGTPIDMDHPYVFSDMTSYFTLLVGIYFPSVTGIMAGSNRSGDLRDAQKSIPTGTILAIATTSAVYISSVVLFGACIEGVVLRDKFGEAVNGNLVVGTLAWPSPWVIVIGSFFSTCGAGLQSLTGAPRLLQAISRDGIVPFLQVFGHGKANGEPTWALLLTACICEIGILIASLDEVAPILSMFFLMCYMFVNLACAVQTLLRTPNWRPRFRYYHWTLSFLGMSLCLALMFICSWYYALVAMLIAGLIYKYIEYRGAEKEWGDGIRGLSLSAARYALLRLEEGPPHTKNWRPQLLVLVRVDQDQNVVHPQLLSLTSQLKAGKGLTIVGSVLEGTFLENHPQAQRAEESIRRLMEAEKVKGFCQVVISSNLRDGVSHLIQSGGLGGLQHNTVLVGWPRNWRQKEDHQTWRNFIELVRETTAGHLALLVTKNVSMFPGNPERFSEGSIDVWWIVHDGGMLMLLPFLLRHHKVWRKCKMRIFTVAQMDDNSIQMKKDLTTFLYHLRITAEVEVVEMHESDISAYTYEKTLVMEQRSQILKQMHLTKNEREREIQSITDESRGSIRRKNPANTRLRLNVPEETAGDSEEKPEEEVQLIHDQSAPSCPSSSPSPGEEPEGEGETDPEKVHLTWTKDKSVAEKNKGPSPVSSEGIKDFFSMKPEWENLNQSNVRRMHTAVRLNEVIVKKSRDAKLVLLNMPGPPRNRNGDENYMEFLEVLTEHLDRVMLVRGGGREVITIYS
ROMK primary: modulates human ROMK potassium channel activity. AID 1918. hit rate 2% among 130,000. P48048. Tet-inducible ROMK, thallium flux fluorescence; actives lie on both sides. B-score at 10 µM;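 active = signal ratio slope over the read window, or its plate-corrected B-score, at least 3 SD from the plate mean, either direction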;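 also: B-score of the F/F0 ratio slope over 7 to 12 s after thallium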
Arbovirus inh: arbovirus infection inhibition. hit rate 0.37% among 200,000. arbovirus infection cell-based antiviral screen. inhibition, % at 10 µM; in the data active = inhibition above about 30%
Calpain2 inh: inhibitors of pig calpain II | hit rate 0.37% among 220,000 | inhibition, % at 16 µM | AID 1236 | purified calpain II, fluorogenic peptide substrate, 30 min;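 active = inhibition above about 50%, limit read from the data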
PKD1 inh: blocks activity of human protein kinase D1. Q15139. PKD1 kinase fluorescence polarization assay. inhibition, % (test concentration not listed). hit rate 0.056% among 200,000. AID 797; in the data active = inhibition above about 50%
MDM2 E3 inh: blocks human Mdm2 ubiquitin ligase activity | Q00987 | cell-based MDM2 ubiquitination luciferase reporter, 2 h; 0 = plate control, 100 = twice control, blank-subtracted | signal enhancement, % at 5 µM | hit rate 0.11% among 210,000 | AID 1230;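 active = signal enhancement of 30% or more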;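 also: luminescence tracks abundance of the self-degrading MDM2-luciferase fusion protein; higher signal means inhibition of MDM2 E3 ligase activity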
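Test system: stable mammalian line carrying autodegrading MDM2–luciferase fusion reporter; quantity: 2000 cells in each well; times: 4 h cell settling then 2 h compound exposure, 37 °C; detection: luminescence with SteadyLite reagent, 15 min at room temperature; evaluation: percent signal gain over controls, blank-subtracted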
ROMK retest: confirmation of human ROMK potassium channel modulators | ROMK thallium flux, fluorescence ratio; active compounds read low | hit rate 54% among 3,000 | normalized thallium flux (F/F0 slope) at 10 µM | AID 1917 | shares compounds with ROMK primary;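 active = Flux at 10 µM at least 3 SD below or above vehicle control mean in one or both replicates; inconclusive = no clear call, values can overlap the other calls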
The depositor's hits bear a star; i = inactive; u = inconclusive; x = no result shown. In the library only some 3.7% were active in any assay of this set; here they are far more common.

SMILES	KCC2 mod	ROMK primary	Arbovirus inh	Calpain2 inh	PKD1 inh	MDM2 E3 inh	ROMK retest
CC1(C)CC(=O)C(C=NCC2CCN(C(=S)Nc3ccccc3)CC2)=C(O)C1	0.526	x	x	-13.5	x	-6.5	x
Cc1ccc(NC(=O)C2CCCN2C(=O)NCc2ccccc2)cc1 (stereo unspecified)	1.84	0.0289	-6.8	21.4	1.4	-8.2	x
Cn1cc([N+](=O)[O-])c(C(=O)NCc2cc3cc(Cl)ccc3[nH]2)n1	0.627	3.36*	34.9*	4.5	1.9	-18.9	0.0924
NC(=O)C1CCN(C(=O)COc2ccc(S(=O)(=O)NCc3ccccc3)cc2Cl)CC1	-0.485	-0.0695	6.0	11.0	1.0	1.5	x
Cc1cc(C)cc(C(=O)NC(=S)Nc2ccc3c(c2)OCCO3)c1	1.04	x	-0.5	29.9	-8.5	-14.6	x
Cc1ccc(NC(=S)NCC2CCN(C(C)c3ccccc3)C2)cc1C (stereo unspecified)	-0.362	-4.22*	-3.7	-6.7	-4.2	-4.4	0.0587*
O=C(O)c1ccc(NC2=C/C(=N/S(=O)(=O)c3ccccc3)c3ccccc3C2=O)cc1	-0.495	-3.42*	-20.2	26.3	-2.4	x	0.0522*
CS(=O)(=O)N1CCc2cc(-c3csc(NC(=O)Cc4cccs4)n3)ccc21	-0.00941	x	-31.6	-121.0	-0.6	1.3	0.0675*
Cc1cccc(C)c1NC(=O)c1ccc(-c2ccc(Cl)cc2Cl)o1	0.124	-2.93*	27.6	15.6	1.2	-8.8	0.052*
O=C(NC(=S)N1CCN(c2c(Cl)cccc2[N+](=O)[O-])CC1)c1cccs1	x	x	-18.7	32.6	-13.9	-8.6	x
Cc1cc(Br)cc(C)c1NC(=S)NC(=O)CC(C)C	0.439	0.0396	10.4	15.0	-9.8	-24.2	x
COc1cc([N+](=O)[O-])cc2sc(NC(=O)C3CC3)nc12	0.454	1.8	-3.3	12.2	-2.7	-3.9	x
Cc1cccc(OCCn2c(CCCO)nc3ccccc32)c1	0.844	-2.77*	4.7	-32.5	8.7	-3.6	0.0588*
Cc1ccccc1NC(=S)N(CCCN1CCCCC1)Cc1ccco1	0.433	-1.12	0.6	-12.9	0.7	-6.8	x
O=C1CCCc2nc3c(cc21)C(O)Oc1ccccc1-3 (stereo unspecified)	x	x	1.4	i	-4.4	-2.4	0.0748
OCc1ccccc1OCCOc1ccc(Cl)c2cccnc12	-2.19	-0.776	7.9	-45.5	-4.9	-7.4	x
O=C1c2ccccc2-c2onc3ccc(N4CCCC4)c1c23	-1.71	-5.59*	-38.6	19.6	1.6	-10.9	0.0604*
Cc1c(N2C(=O)/C(=C\C3CC=CCC3)SC2=S)c(=O)n(-c2ccccc2)n1C (stereo unspecified)	-0.458	-6.55*	-4.6	-4.3	-3.1	-5.6	0.0378*
CCOC(=O)Cc1cc(=O)n2[nH]c(C)c(-c3ccccc3)c2n1	-0.443	1.41	4.8	-53.8	8.2	-10.4	x
Cc1oc2cc(O)ccc2c(=O)c1-c1nncn1-c1ccccc1	-0.112	-4.63*	8.9	-329.2	-3.9	-15.3	0.049*
Cc1cc(=O)[nH]n(CCO)c1=O	x	x	x	-10.2	x	-0.7	x
O=C(Cn1c(CO)nc2ccccc21)NC1CCCCCC1	0.424	-0.149	2.0	-1.9	-5.2	-1.0	x
CC1CCC(NC(=O)Cn2c(=O)[nH]c3ccsc3c2=O)CC1 (stereo unspecified)	1.79	x	-1.0	-11.0	11.1	-14.1	x
S=c1[nH]nc(-c2cccs2)n1/N=C/c1cn(-c2ccccc2)nc1-c1cccs1	-0.305	0.108	x	-32.6	x	-7.0	x
O=C(NCC(c1ccc(F)cc1)N1CCOCC1)c1ccc(Br)o1 (stereo unspecified)	0.112	x	8.0	22.1	1.4	-8.6	x
SMILES	KCC2 mod	ROMK primary	Arbovirus inh	Calpain2 inh	PKD1 inh	MDM2 E3 inh	ROMK retest
COCCN=c1scc(-c2ccco2)n1/N=C/c1ccc(O)c(O)c1O	-0.0781	3.23*	-0.7	-35.2	-1.9	-17.5	0.0789
CC(=O)OCC1(C)CN(c2ccccc2)N(C(=O)c2ccc(F)cc2)C1=O (stereo unspecified)	-0.771	0.638	-24.0	-20.4	1.0	2.0	x
Cc1nc(NC(=S)NC(=O)c2ccccc2)sc1C(=O)N(C)C	0.355	0.631	6.1	-0.9	-1.3	1.8	x
O=c1ccn(CCc2c[nH]c3ccccc23)c2c1CCCC2	-0.289	-0.0309	7.3	2.2	6.1	-17.8	x
CC(C)(C)c1cnnn1-c1ccc(C(=O)CCl)cc1	0.158	x	-6.0	-7.1	-9.7	-12.4	0.0537*
CCCN1C(=O)/C(=C/c2c(NCCCOC(C)C)nc3c(C)cccn3c2=O)SC1=S	-0.0627	x	7.7	37.0	6.0	-16.0	0.0546*
Nc1ccc2c(c1)C(=O)C(=O)c1ccccc1-2	0.559	-5.62*	-42.4	4.8	3.7	-34.5	0.037*
CC(C)(C)NCC(O)COc1ccccc1C(=O)CCc1ccccc1 (stereo unspecified)	-0.661	-3.93*	4.6	23.6	-3.4	-21.6	0.0502*
CS(=O)(=O)c1ccccc1C(=O)Nc1nc2ccccc2[nH]1	-0.00721	x	x	12.0	x	-12.0	x
COc1ccccc1NS(=O)(=O)c1cccc(N=C2N=C(N)c3ccccc32)c1	0.0697	x	-17.8	25.9	8.0	-18.4	0.0814
COc1ccc2[nH]c(-c3cccc(F)c3)cc(=O)c2c1	-1.61	4.03*	-11.2	-227.4	-6.9	x	0.0948
CCc1cc2c(=O)c(-c3cscn3)coc2cc1O	-0.617	2.52*	5.7	-194.6	-6.9	-10.9	0.076
O=S(=O)(c1ccccc1)c1nc(-c2ccco2)oc1N1CCCCCC1	-0.657	-2.76*	3.1	22.6	-3.1	8.3	0.0716
CCOc1cccc(C(=O)NC(=S)Nc2cccnc2)c1	1.1	-0.559	-6.1	9.2	-5.3	16.0	x
Cn1ccnc1C1CCCCN1C(=O)c1cc(COc2ccc(F)cc2F)on1 (stereo unspecified)	-2.72	x	x	6.0	x	-9.9	x
CCOC1=C/C(=C/c2c(N)n3nc(-c4ccccc4)sc3nc2=O)C=CC1=O	-1.78	-3.54*	33.3*	-71.8	4.0	-3.7	0.0439*
CCOC(=O)Cc1csc(NC(=O)C(C)c2ccc([N+](=O)[O-])cc2)n1 (stereo unspecified)	-1.65	0.0162	7.2	17.0	-7.9	-9.2	x
O=C(NC1CCCCCC1)c1c2c(nc3ccccc13)CCN(Cc1ccccc1)C2	-0.386	-4.31*	4.2	-47.6	-2.9	-15.5	0.0622*
O=C(Cn1cnc2ccccc2c1=O)N1CCOCC1	-0.751	x	11.7	3.7	-12.8	x	x
CCSc1nnc(NC(=O)NC(CC)(C(F)(F)F)C(F)(F)F)s1	x	-3.99*	-21.6	19.3	-4.0	-47.7	0.058*
CN1C(=O)N(C)c2ccc(C=O)c3cccc1c23	-1.04	-3.43*	-8.3	-158.5	-5.6	-5.0	0.0675*
CN(C)CCN(Cc1cc2cc3c(cc2[nH]c1=O)OCO3)C(=S)NCC1CCCO1 (stereo unspecified)	0.036	0.289	3.8	-214.6	-0.4	-2.2	x
Cc1ccc2cc(C#N)c(SCc3nnc(-c4ccccc4[N+](=O)[O-])o3)nc2c1	-0.393	x	-16.9	34.7	-18.6	-20.1	x

High-throughput results (PubChem BioAssay)
